Activity calls are given as the source filed them. The calls are words filed in the database; no cut-off is given here.
Tests used:
[1] = tested on: Hepatitis B virus; experiment: Antiviral activity against Hepatitis B virus ayw1 infected in human HepG2 2.2.15 cells assessed as reduction in viral DNA replication preincubated for 3 days followed by media replacement and measured after 6 days by q-PCR assay; assay type: functional, organism-based; conditions: ayw1, HepG2 2.2.15
Procedure, shortened: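 HepG2 2.2.15 cells at 1.5 × 10^4 cells/well in DMEM with 2% FBS and 380 μg/mL G418, treated after 16-24 h at several concentrations in triplicate. Compound medium renewed on day 3. Supernatant taken on day 6, pronase-treated, and extracellular HBV DNA measured by TaqMan qPCR against a purified HBV DNA standard curve. EC50 and EC90 taken from the DNA reduction. Lamivudine served as positive control and medium alone as virus control.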

[2] = Cytotoxicity against human HepG2 2.2.15 cells assessed as reduction in cell viability by MTS assay; assay type: toxicity, cell-based
Procedure, shortened: (§1)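 HepG2 2.2.15 cells seeded at 1.5 × 10^4 cells/well in DMEM with 2% FBS, 380 μg/mL G418 and glutamine, using interior wells only. After 16-24 h, the medium was replaced with serial compound dilutions in triplicate, refreshed at day 3. At day 6, pronase-treated supernatant HBV DNA was measured by TaqMan qPCR against a standard curve (EC50/EC90). MTS viability on the same plate gave CC50; SI = CC50/EC.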

[3] = Selectivity index, ratio of CC50 for cytotoxicity against human HepG2 2.2.15 cells to EC90 for antiviral activity against Hepatitis B virus ayw1 infected in human HepG2 2.2.15 cells; assay type: toxicity, cell-based; procedure, shortened: as §1
[4] = tested on: Hepatitis B virus; experiment: Antiviral activity against Hepatitis B virus ayw1 infected in human HepG2 2.2.15 cells assessed as reduction in viral DNA replication preincubated for 3 days followed by media replacement and measured 6 days after first dose by q-PCR assay; conditions: ayw1, HepG2 2.2.15, 144 h
[5] = Selectivity index, ratio of CC50 for cytotoxicity against human HepG2 2.2.15 cells to EC50 for antiviral activity against Hepatitis B virus ayw1 infected in human HepG2 2.2.15 cells; assay type: toxicity, cell-based; conditions: read-out: Ratio CC50/EC50; procedure, shortened: as §1
[6] = Cytotoxicity against human HepDES19 cells assessed as reduction in cell viability incubated for 72 hrs by MTS assay; assay type: toxicity, cell-based; conditions: for CC50 at 72 h: HepDES19 cells
Procedure, shortened: (§2)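 HepDES19 (HepG2-derived, tetracycline-repressible HBV cassette) cells were induced to replicate HBV by tetracycline withdrawal and exposed to compound for 3 days. Replication was read by strand-preferential qPCR; cytotoxicity by MTS assay.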

[7] = Selectivity index, ratio of CC50 for cytotoxicity against human HepDES19 cells to EC50 for antiviral activity against Hepatitis B virus infected in human HepDES19 cells; assay type: toxicity, cell-based; conditions: for selectivity ratio: HepDES19 cells, read-out: Ratio CC50/EC50; procedure, shortened: as §2
[8] = tested on: Hepatitis B virus; experiment: Antiviral activity against Hepatitis B virus infected in human HepDES19 cells assessed as reduction in viral DNA replication measured after 3 days by q-PCR assay; assay type: functional, organism-based
Procedure, shortened: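 HepDES19, a HepG2 derivative with a tetracycline-repressible HBV cassette, was induced to replicate HBV by tetracycline withdrawal. Cells were exposed to compound for 3 days. Replication was measured by strand-preferential qPCR.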

[9] = tested on: Hepatitis B virus; experiment: Antiviral activity against Hepatitis B virus infected in human HepDES19 cells assessed as reduction in capsid accumulation by measuring intracellular HBV nucleocapsid level after 5 days by agarose gel electrophoresis-based assay; assay type: functional, organism-based; conditions: time 5.0 day
Procedure, shortened: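 HepDES19 cells replicating HBV were treated for 5 days. They were lysed in 10mM Tris pH 7.4, 1% Tween 20 and 150mM NaCl with protease inhibitors. Lysates were digested with micrococcal nuclease plus 10mM CaCl2 (final), normalised for protein by Bradford, and run on native agarose gels. Gels were capillary-blotted to nitrocellulose and probed with anti-HBcAg and an AP-conjugated secondary with BCIP/NBT. Bands were quantified by densitometry.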

[10] = Hepatitis B virus, HepDES19, 72 h

Row | Structure (SMILES) | EC50 [1] | CC50 [2] | selectivity ratio [3] | EC90 [4] | selectivity ratio [5] | CC50 at 72 h [6] | selectivity ratio [7] | EC50 [8, 10] | Activity [9] | CC50 ([6]; hepdes19, 72 h, 72 h) | Ratio CC50/EC50 [7] | EC50 ([8]; hepdes19)
1 | Nc1ccn([C@@H]2CS[C@H](CO)O2)c(=O)n1 [LAMIVUDINE] | 18 nM | > 2 µM | > 4 | 0.541 µM | > 113 |  |  |  |  |  |  | 
2 | Cc1nc(N2CC[N+]3(CC2)CC[N+]2(CCNCC2)CC3)c(N)c(N2CC[N+]3(CC2)CC[N+]2(CCNCC2)CC3)n1 | 1860 nM | > 100 µM | > 6 | 15.7 µM | > 54 | 100 µM | 143 | 0.7 µM |  |  |  | 
3 | O=[N+]([O-])c1c(N2CCC[N+]3(CC2)CC[N+]2(CCCNCC2)CC3)ncnc1N1CCC[N+]2(CC1)CC[N+]1(CCCNCC1)CC2 (configuration not stated) |  |  |  |  |  | 100 µM | 11 | 9 µM |  |  |  | 
4 | Nc1c(N2CCC[N+]3(CC2)CC[N+]2(CCCNCC2)CC3)ncnc1N1CCC[N+]2(CC1)CC[N+]1(CCCNCC1)CC2 (configuration not stated) |  |  |  |  |  | 100 µM | 2.5 | 40 µM |  |  |  | 
5 | Cc1nc(N2CC[N+]3(CCC[N+]4(CCNCC4)CC3)CC2)c([N+](=O)[O-])c(N2CC[N+]3(CCC[N+]4(CCNCC4)CC3)CC2)n1 | 6530 nM | > 100 µM | > 2 | 58.1 µM | > 15 | 100 µM | 15 | 6.5 µM | Active |  |  | 
6 | O=Cc1c(N2CC[N+]3(CCC[N+]4(CCNCC4)CC3)CC2)nc(-c2ccccc2)nc1N1CC[N+]2(CCC[N+]3(CCNCC3)CC2)CC1 |  |  |  |  |  | 88 µM | 1.8 | 48 µM |  |  |  | 
7 | Nc1c(N2CC[N+]3(CCC[N+]4(CCNCC4)CC3)CC2)ncnc1N1CC[N+]2(CCC[N+]3(CCNCC3)CC2)CC1 | 22000 nM | > 100 µM | > 1 | 78.1 µM | > 5 | 100 µM | 4.5 | 22 µM |  |  |  | 
8 | Cl.Cl.Clc1nc(N2CCC[N+]3(CC2)CC[N+]2(CCCNCC2)CC3)nc(N2CCC[N+]3(CC2)CC[N+]2(CCCNCC2)CC3)n1.[Br-].[Br-].[Br-].[Br-] (configuration not stated) |  |  |  |  |  |  |  |  |  | 67 µM | 0.67 | > 100 µM
9 | O=Cc1c(O)nc(N2CC[N+]3(CCC[N+]4(CCNCC4)CC3)CC2)nc1N1CC[N+]2(CCC[N+]3(CCNCC3)CC2)CC1 |  |  |  |  |  | 100 µM | 100 | 1 µM |  |  |  | 
10 | O=[N+]([O-])c1c(N2CC[N+]3(CCC[N+]4(CCNCC4)CC3)CC2)ncnc1N1CC[N+]2(CCC[N+]3(CCNCC3)CC2)CC1 |  |  |  |  |  | 100 µM | 11 | 9 µM |  |  |  | 
11 | O=Cc1c(N2CCC[N+]3(CC2)CC[N+]2(CCCNCC2)CC3)ncnc1N1CCC[N+]2(CC1)CC[N+]1(CCCNCC1)CC2 (configuration not stated) |  |  |  |  |  | 100 µM | < 1 | > 100 µM |  |  |  | 
12 | Clc1nc(N2CCC[N+]3(CC2)CC[N+]2(CCCNCC2)CC3)nc(N2CCC[N+]3(CC2)CC[N+]2(CCCNCC2)CC3)n1 (configuration not stated) |  |  |  |  |  |  |  |  | Active |  |  | 
13 | O=Cc1c(N2CC[N+]3(CC2)CC[N+]2(CCNCC2)CC3)nc(-c2ccccc2)nc1N1CC[N+]2(CC1)CC[N+]1(CCNCC1)CC2 | 2130 nM | > 100 µM | > 4 | 26.5 µM | > 47 | 86 µM | 41 | 2.1 µM |  |  |  | 
14 | O=Cc1c(N2CCC[N+]3(CC2)CC[N+]2(CCCNCC2)CC3)nc(-c2ccccc2)nc1N1CCC[N+]2(CC1)CC[N+]1(CCCNCC1)CC2 (configuration not stated) |  |  |  |  |  | 92 µM | 8.4 | 11 µM |  |  |  | 
15 | Clc1nc(N2CCC[N+]3(CC2)CC[N+]2(CCCNCC2)CC3)nc(N2CCC[N+]3(CC2)CC[N+]2(CCCNCC2)CC3)n1.[Br-].[Br-].[Br-].[Br-] (configuration not stated) |  |  |  |  |  | 99 µM |  |  |  |  | 13 | 7.5 µM
16 | O=Cc1c(N2CC[N+]3(CCC[N+]4(CCNCC4)CC3)CC2)ncnc1N1CC[N+]2(CCC[N+]3(CCNCC3)CC2)CC1 |  |  |  |  |  | 100 µM | < 1 | > 100 µM |  |  |  | 
17 | Cc1nc(N2CCC[N+]3(CC2)CC[N+]2(CCCNCC2)CC3)c([N+](=O)[O-])c(N2CCC[N+]3(CC2)CC[N+]2(CCCNCC2)CC3)n1 (configuration not stated) |  |  |  |  |  | 100 µM | 19 | 5.3 µM |  |  |  | 

Source: ChEMBL document CHEMBL5321286, “Antiviral Evaluation of Dispirotripiperazines against Hepatitis B Virus” (J Med Chem, 2023)
